Measurements as given in ChEMBL document CHEMBL1131571, “Potent, selective, and orally bioavailable tricyclic pyridyl acetamide N-oxide inhibitors of farnesyl protein transferase with enhanced in vivo antitumor activity” (J Med Chem, 1998).

Key:
[1] = Area under the concentration time curve (AUC) taken for 0-24 hr was measured when administered through iv route in mice; format: ADME, organism-based; design: time < 24 hr, route intravenous; conditions: mouse, in vivo
Summary of the method: (§1)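 Mice received a single 25 mg/kg dose, as HCl salt in 20% hydroxypropyl-β-cyclodextrin, either orally or iv by tail vein. Blood was taken by cardiac puncture after CO2 euthanasia at nine times from 2 min to 24 h, with two mice per time point. Serum was acetonitrile-precipitated and quantified by HPLC-APCI tandem MS. AUC was derived by the linear trapezoidal rule on mean concentrations. Bioavailability is the oral/iv AUC ratio, from different animals. Cmax is the highest mean oral concentration. Half-life was estimated graphically after iv dosing.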

DLD-1 [2] = experiment: The inhibition of growth of solid tumor in DLD-1 model was measured at 10 mg/kg after po administration. 0.1<p<0.25; format: functional; conditions: Homo sapiens
[3] = Area under the concentration time curve (AUC) taken for 0-24 hr was measured when administered through oral route in mice; format: ADME, organism-based; design: time < 24 hr, route oral; conditions: mouse, in vivo; summary of the method: as §1
[4] = Inhibition of Geranylgeranyl transferase; design: species or system Homo sapiens
Summary of the method: (§2)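 Radiometric transfer assays measuring trichloroacetic acid-precipitable label. FPT: [3H]farnesyl from [3H]farnesyl pyrophosphate onto Ha-Ras-CVLS. GGPT-1: [3H]geranylgeranyl from [3H]geranylgeranyl diphosphate onto Ha-Ras-CVLL.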

[5] = target: Protein farnesyltransferase (Homo sapiens, UniProt P49354+P49356); experiment: Inhibition of Farnesyltransferase; format: protein-complex assay; summary of the method: as §2
[6] = Biological half life was measured when given iv route in mice; format: ADME, organism-based; conditions: mouse, in vivo; summary of the method: as §1
COS-1 = experiment: Inhibitory activity was measured against COS cell; format: functional, cell-based, Cercopithecidae; conditions: Chlorocebus aethiops
Summary of the method: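 Inhibition of intracellular H-Ras processing, measured in transfected Cos cells.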

[7] = maximum concentration was measured when administered through oral route in mice; format: ADME, organism-based; design: route oral; conditions: mouse, in vivo; summary of the method: as §1
[8] = Oral bioavailability in mouse; format: ADME, organism-based; conditions: in vivo; summary of the method: as §1
DLD-1 [9] = experiment: The inhibition of growth of solid tumor in DLD-1 model was measured at 50 mg/kg after po administration. 0.01<p<0.025; format: functional; conditions: Homo sapiens
DLD-1 [10] = experiment: The inhibition of growth of solid tumor in DLD-1 model was measured at 50 mg/kg after po administration. p<0.01; format: functional; conditions: Homo sapiens
DLD-1 [11] = experiment: The inhibition of growth of solid tumor in DLD-1 model was measured at 10 mg/kg after po administration. 0.01<p<0.025; format: functional; conditions: Homo sapiens
DLD-1 [12] = experiment: The inhibition of growth of solid tumor in DLD-1 model was measured at 10 mg/kg after po administration. 0.05<p<0.1; format: functional; conditions: Homo sapiens

Compound | AUC at 24 h [1] [ng·h/mL] | inhibition in vivo at 10 mg/kg (DLD-1 [2]) [%] | AUC at 24 h [3] [ng·h/mL] | IC50 [4] [nM] | IC50 [5] [nM] | half-life [6] [min] | IC50 (COS-1) [nM] | Cmax [7] [ng/mL] | bioavailability [8] [%] | inhibition in vivo at 50 mg/kg (DLD-1 [9]) [%] | inhibition in vivo at 50 mg/kg (DLD-1 [10]) [%] | inhibition in vivo at 10 mg/kg (DLD-1 [11]) [%] | inhibition in vivo at 10 mg/kg (DLD-1 [12]) [%]
O=C(Cc1cc[n+]([O-])cc1)N1CCC(C2c3ccc(Cl)cc3CCc3cc(Br)cnc32)CC1 (stereo unspecified) | 10600 | 38 | 4100 | > 38000 | 40 | 46 | 400 | 10000 | 38 | 60 | – | – | –
O=C(Cc1cc[n+]([O-])cc1)N1CCC(C2c3ccc(Cl)cc3C=C(Br)c3cc(Br)cnc32)CC1 (stereo unspecified) | 43700 | – | 84900 | > 33000 | 40 | 82.2 | 600 | 12000 | 100 | – | 70 | 52 | –
O=C(Cc1cc[n+]([O-])cc1)N1CCC(C2c3ccc(Cl)cc3C=Cc3cc(Br)cnc32)CC1 (stereo unspecified) | 18600 | – | 19000 | > 38000 | 30 | 26.6 | 700 | 11000 | 100 | – | 37 | – | 21
O=C(Cc1cc[n+]([O-])cc1)N1CCC(=C2c3ccc(Cl)cc3CCc3cc(Br)cnc32)CC1 | – | – | – | 38000 | – | 48 | – | 10000 | 75 | – | 40 | 28 | –
